Test results as given in ChEMBL document CHEMBL1134278, “Design, synthesis, and biological activity of methoctramine-related polyamines as putative G(i) protein activators” (J Med Chem, 2001).

Legend:
[1] = biological target: T1, Muscarinic acetylcholine receptor M5 (Homo sapiens) (UniProt P08912); test: Affinity for human muscarinic acetylcholine receptor M5 subtype expressed in CHO-K1 cells at a concentration of 10 uM; type: cell-based
T1 sequence (whole entry): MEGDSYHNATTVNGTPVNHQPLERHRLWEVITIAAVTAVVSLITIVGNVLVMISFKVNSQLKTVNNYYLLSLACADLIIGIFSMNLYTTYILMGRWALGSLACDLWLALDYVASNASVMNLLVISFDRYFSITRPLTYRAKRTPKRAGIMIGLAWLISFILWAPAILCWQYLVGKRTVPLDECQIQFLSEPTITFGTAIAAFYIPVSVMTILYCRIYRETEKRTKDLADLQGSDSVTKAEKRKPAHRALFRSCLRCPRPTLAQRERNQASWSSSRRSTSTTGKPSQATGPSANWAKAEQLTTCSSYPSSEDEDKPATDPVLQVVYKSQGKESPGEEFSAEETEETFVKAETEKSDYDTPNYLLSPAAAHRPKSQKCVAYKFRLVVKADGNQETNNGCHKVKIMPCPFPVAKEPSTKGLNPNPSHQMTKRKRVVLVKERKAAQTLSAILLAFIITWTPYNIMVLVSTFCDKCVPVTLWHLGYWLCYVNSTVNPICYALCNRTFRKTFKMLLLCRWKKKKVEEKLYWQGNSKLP

[2] = species on record: Cavia porcellus; test: Inotropic responses, induced by the compound in electrically paced (Hz) guinea pig left atria; type: functional
Outline: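 Left atria from guinea pig were electrically driven at 1 Hz, and negative inotropic effect was recorded. Cumulative concentration–response curves were run, with arecaidine propargyl ester (APE) as the muscarinic agonist reference. EC50 came from nonlinear regression curve fitting as the mean ± SE of at least four independent experiments.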

[3] = biological target: T2, Muscarinic acetylcholine receptor M3 (Homo sapiens, UniProt P20309); test: Affinity for human M3 cloned muscarinic receptor subtype expressed in CHO-K1 cells at a concentration of 10 uM; type: cell-based
Target sequence in this assay (P20309 whole entry, looked up): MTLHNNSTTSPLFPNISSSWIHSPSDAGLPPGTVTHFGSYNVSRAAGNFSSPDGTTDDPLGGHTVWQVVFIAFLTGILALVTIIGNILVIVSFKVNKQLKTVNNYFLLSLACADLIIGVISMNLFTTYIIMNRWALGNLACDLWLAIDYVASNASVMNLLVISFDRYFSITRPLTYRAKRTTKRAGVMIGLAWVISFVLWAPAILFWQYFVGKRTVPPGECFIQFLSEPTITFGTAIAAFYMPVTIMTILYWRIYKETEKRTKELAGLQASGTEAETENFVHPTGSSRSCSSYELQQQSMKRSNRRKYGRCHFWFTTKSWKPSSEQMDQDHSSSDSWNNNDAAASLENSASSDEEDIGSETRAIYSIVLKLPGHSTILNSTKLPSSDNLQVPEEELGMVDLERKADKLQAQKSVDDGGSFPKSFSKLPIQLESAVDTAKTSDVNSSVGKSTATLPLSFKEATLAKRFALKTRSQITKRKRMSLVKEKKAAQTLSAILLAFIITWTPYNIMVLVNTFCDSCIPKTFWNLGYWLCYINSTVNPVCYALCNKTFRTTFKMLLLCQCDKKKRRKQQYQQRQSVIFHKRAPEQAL

[4] = biological target: T3, Muscarinic acetylcholine receptor M2 (Homo sapiens) (UniProt P08172); test: Affinity for human muscarinic acetylcholine receptor M2 expressed in CHO-K1 cells at a concentration of 10 uM; type: cell-based
T3 sequence (whole entry): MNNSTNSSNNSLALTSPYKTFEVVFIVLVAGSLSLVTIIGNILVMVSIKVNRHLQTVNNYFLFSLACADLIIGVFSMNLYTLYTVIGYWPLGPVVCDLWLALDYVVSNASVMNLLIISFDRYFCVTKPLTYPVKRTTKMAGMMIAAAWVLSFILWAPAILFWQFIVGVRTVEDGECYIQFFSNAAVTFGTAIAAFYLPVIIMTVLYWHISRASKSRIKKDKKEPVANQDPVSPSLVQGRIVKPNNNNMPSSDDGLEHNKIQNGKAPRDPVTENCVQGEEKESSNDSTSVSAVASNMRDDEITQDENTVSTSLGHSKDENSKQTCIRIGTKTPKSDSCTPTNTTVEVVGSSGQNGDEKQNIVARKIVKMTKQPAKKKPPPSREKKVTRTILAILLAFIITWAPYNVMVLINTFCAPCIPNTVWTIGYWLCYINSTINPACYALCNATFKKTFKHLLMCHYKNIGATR

[5] = species on record: Cavia porcellus; test: Inotropic response relative to APE (APE = 100) in electrically paced (Hz) guinea pig left atria; type: functional
[6] = biological target: T4, Muscarinic acetylcholine receptor M1 (Homo sapiens) (UniProt P11229); test: Affinity for human M1 cloned muscarinic receptor subtype expressed in CHO-K1 cells at a concentration of 10 uM; type: cell-based
T4 sequence (whole entry): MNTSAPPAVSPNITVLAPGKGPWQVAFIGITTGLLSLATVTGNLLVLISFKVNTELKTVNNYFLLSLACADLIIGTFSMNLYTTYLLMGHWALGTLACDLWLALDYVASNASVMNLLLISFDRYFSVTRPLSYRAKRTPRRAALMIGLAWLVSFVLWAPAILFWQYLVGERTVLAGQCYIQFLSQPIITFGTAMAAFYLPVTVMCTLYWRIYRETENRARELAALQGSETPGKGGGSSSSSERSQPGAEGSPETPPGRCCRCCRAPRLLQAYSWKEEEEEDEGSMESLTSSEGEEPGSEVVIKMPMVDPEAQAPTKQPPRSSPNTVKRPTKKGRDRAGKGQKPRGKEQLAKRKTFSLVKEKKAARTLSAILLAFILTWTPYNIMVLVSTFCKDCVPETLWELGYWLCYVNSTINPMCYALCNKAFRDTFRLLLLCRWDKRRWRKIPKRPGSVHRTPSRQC

[7] = biological target: T5, Muscarinic acetylcholine receptor M4 (Homo sapiens) (UniProt P08173); test: Affinity for human M4 cloned muscarinic receptor subtype expressed in CHO-K1 cells at a concentration of 10 uM; type: cell-based
T5 sequence (whole entry): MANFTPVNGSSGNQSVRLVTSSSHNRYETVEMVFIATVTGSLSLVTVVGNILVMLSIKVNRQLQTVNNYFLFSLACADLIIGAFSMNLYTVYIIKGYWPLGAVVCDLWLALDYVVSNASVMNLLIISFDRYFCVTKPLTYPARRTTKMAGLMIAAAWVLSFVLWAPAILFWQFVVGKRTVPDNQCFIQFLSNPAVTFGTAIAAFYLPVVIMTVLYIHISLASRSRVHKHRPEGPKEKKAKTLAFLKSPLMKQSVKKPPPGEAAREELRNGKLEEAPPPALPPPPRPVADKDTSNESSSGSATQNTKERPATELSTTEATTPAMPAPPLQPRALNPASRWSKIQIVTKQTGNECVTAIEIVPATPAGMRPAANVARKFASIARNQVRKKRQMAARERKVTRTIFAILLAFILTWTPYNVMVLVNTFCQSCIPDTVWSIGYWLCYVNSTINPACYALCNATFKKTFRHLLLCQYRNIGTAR

[8] = biological target: T2, Muscarinic acetylcholine receptor M3; test: Affinity for human M3 cloned muscarinic receptor subtype expressed in CHO-K1 cells; type: cell-based
Outline: (§1)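 Radioligand displacement of [³H]NMS in CHO-K1 cells expressing human cloned muscarinic M1–M5 receptors. IC50 values were converted to Ki with the Cheng–Prusoff equation. Results are means ± SE of two to three experiments, each run in triplicate.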
Target sequence in this assay (P20309 whole entry): as the sequence (P20309 whole entry, looked up) above

[9] = biological target: T6, Muscarinic acetylcholine receptor M2 (Homo sapiens, UniProt P08172); test: biochemical
T6 sequence (P08172 whole entry): T3 sequence (whole entry)

[10] = biological target: T7, Muscarinic acetylcholine receptor M4 (Homo sapiens, UniProt P08173); test: Affinity for human M4 cloned muscarinic receptor subtype expressed in CHO-K1 cells; type: cell-based; outline: as §1
T7 sequence (P08173 whole entry): T5 sequence (whole entry)

[11] = biological target: T8, Muscarinic acetylcholine receptor M5 (Homo sapiens, UniProt P08912); test: Affinity for human muscarinic acetylcholine receptor M5 subtype expressed in CHO-K1 cells; type: cell-based; outline: as §1
T8 sequence (P08912 whole entry): T1 sequence (whole entry)

[12] = biological target: T9, Muscarinic acetylcholine receptor M1 (Homo sapiens, UniProt P11229); test: Affinity for human M1 cloned muscarinic receptor subtype expressed in CHO-K1 cells; type: cell-based; outline: as §1
T9 sequence (P11229 whole entry): T4 sequence (whole entry)

[13] = species on record: Cavia porcellus; test: Antagonist affinity, in electrically paced (1 Hz) guinea pig left atria using N-dodecyl lysine amide as agonist
[14] = species on record: Cavia porcellus; test: Antagonist affinity, in electrically paced (1 Hz) guinea pig left atria using 1'-[8-(1-(2-methoxy -benzyl)-[4,4']bipiperidinyl)-octyl]-1-(2-methoxy-benzyl)-[4,4']biiperidinyl as agonist; type: functional
Outline: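 Driven guinea pig left atria paced at 1 Hz. Each antagonist was tested at one concentration, 0.1 µM, incubated 1 h. One tissue received the antagonist and a second untreated tissue served as control, each giving a cumulative agonist concentration–response curve. pK_B = −log{[antagonist]/(DR−1)}. Mean ± SE of four experiments.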

[15] = species on record: Cavia porcellus; test: Antagonist affinity, in electrically paced (1 Hz) guinea pig left atria using the APE as agonist; type: functional
Outline: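 Driven guinea pig left atria paced at 1 Hz, with cumulative agonist concentration–response curves. Each antagonist was tested at one concentration, 0.1 µM, incubated 1 h. pK_B was calculated from the dose ratio as −log{[antagonist]/(DR−1)}. Mean ± SE of four experiments.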

[16] = biological target: T6, Muscarinic acetylcholine receptor M2; test: Binding affinity against muscarinic acetylcholine receptor M2

Reduction [1]	EC50 [2]	Reduction [3]	Reduction [4]	Reduction [6]	Reduction [7]	Compound	Relative efficacy [5]	other results
29%	0.525 nM	12%	49%	22%	28%	COc1ccccc1CN1CCC(C2CCNCC2)CC1	75	
	0.398 nM					COc1ccccc1CN1CCC(C2CCN(C(=O)CCCCCCC(=O)N3CCC(C4CCN(Cc5ccccc5OC)CC4)CC3)CC2)CC1 [PIPERTRAMINE AMIDE]	85	Ki [8]: 97.2 nM; Ki [9]: 9.2 nM; Ki [10]: 16.6 nM; Ki [11]: 183 nM; Ki [12]: 108 nM
25%	0.603 nM	12%	35%	17%	25%	COc1ccccc1CN1CCC(C2CCN(C)CC2)CC1	70	
						CN1[C@@H]2CC[C@H]1C[C@@H](OC(=O)C(CO)c1ccccc1)C2 (some centres not stated) [ATROPINE]		pKB [13]: 7.45; pKB [14]: 7.18; pKB [15]: 9.15
	0.224 nM					COc1ccccc1CN1CCC(C2CCN(CCCCCCCCN3CCC(C4CCN(Cc5ccccc5OC)CC4)CC3)CC2)CC1 [PIPERTRAMINE]	84	Ki [8]: 422 nM; Ki [10]: 15.3 nM; Ki [11]: 105 nM; Ki [16]: 8.6 nM; Ki [12]: 19.8 nM
24%	0.339 nM	17%	13%	17%	0%	CCCCCCCCCCCCNC(CCCCN)C(N)=O (configuration not stated)	82	
	1.29 nM					COc1ccccc1CN1CCC(C2CCN(C(C)=O)CC2)CC1	79	

Compound	Reduction [1]	EC50 [2]	Reduction [3]	Reduction [4]	Reduction [6]	Reduction [7]	Relative efficacy [5]	other results
C#CCOC(=O)C1=CCCN(C)C1 [ARECAIDINE PROPARGYL ESTER]		7.08 nM					100	
